Laboratory results taken from paper PMC4834983 (Journal of medicinal chemistry, 2015).

What was measured:
[1] = target: T1, Stat1:Stat1 (Mus musculus, UniProt P42225); assay: Cell-free EMSA, EGF-stimulated NIH3T3/hEGFR nuclear extracts; assay type: biochemical; settings: 5 μM, 30 min pre-incubation
T1 sequence (P42225 2-749 limits assumed): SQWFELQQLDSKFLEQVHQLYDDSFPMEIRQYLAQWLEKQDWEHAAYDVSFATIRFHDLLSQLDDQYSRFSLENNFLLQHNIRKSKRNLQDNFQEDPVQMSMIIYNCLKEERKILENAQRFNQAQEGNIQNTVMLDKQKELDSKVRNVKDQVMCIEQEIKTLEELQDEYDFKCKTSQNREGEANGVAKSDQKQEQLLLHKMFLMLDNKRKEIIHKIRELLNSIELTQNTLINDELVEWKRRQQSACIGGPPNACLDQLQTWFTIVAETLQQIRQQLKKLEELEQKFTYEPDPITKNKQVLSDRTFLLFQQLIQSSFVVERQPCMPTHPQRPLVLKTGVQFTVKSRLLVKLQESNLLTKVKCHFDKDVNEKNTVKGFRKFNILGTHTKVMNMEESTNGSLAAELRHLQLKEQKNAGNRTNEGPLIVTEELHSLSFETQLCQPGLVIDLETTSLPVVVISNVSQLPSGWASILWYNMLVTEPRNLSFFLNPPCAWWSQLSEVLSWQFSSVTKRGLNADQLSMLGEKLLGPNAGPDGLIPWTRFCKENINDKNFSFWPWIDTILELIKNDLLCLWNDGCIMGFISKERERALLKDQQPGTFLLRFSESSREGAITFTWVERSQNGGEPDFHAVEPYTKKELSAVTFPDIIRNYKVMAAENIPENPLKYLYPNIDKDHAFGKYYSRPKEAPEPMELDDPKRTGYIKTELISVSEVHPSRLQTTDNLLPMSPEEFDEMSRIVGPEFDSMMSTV
How it was run: (§1)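 Nuclear extracts from EGF-stimulated NIH3T3/hEGFR fibroblasts, containing active Stat1, Stat3 and Stat5, preincubated with 5 μM test compound for 30 min at room temperature. Then incubated 30 min with 32P-labelled probe before EMSA: hSIE (Stat1/Stat3 binding) or MGFe (bovine β-casein element; Stat1/Stat5 binding). STAT:DNA bands quantified as percent of control.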

[2] = test system: U251MG subcutaneous tumor xenografts; assay: Subcutaneous glioma xenograft tumor growth; assay type: in vivo, mouse; settings: 2 mg/kg, oral gavage, 33 days
How it was run: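 Female athymic nude mice, 4 weeks old, injected subcutaneously in the left flank with 7.3 ×10^6 U251MG cells in PBS/matrigel. At 20 days (tumours 170–250 mm3), mice grouped by matched mean tumour size. Dosed 2 mg/kg by oral gavage in 1% DMSO vehicle, three times weekly, for 33 days. Caliper volumes (V = 0.52 × a2 × b) and body weights recorded; paired t test against vehicle.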

[3] = Body weights and signs of toxicity in tumor-bearing mice; assay type: in vivo; settings: 2 mg/kg, oral gavage, 33 days
[4] = test system: U251MG cells; assay: BrdU incorporation assay; assay type: cell-based, human; settings: 5 μM, at 24 h
How it was run: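 U251MG cells on glass coverslips exposed to DMSO or 5 μM test compound for 3–24 h. BrdU (10 micromolar) added for the final 2 h. Fixed in 4% paraformaldehyde for 10 min, stained with anti-BrdU antibody and counterstained with DAPI. Imaged by fluorescence microscopy, and cells counted.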

[5] = test system: protein tyrosine phosphatase (PTP)1B; assay: Immunoblotting, U251MG glioma cells; assay type: cell-based, human; settings: 5 μM
How it was run: (§2)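 U251MG cells given 5 μM test compound for 0–24 h. Whole-cell lysates of equal total protein immunoblotted for pErk1/2, Erk1/2, pS-Akt, Akt, pJAK2, JAK2, SOCS3 and PTP1B, with β-actin or GAPDH as loading reference.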

[6] = test system: pS-Akt; assay: Immunoblotting, U251MG glioma cells; assay type: cell-based, human; settings: 5 μM
How it was run: as §2

[7] = test system: pStat5; assay: Immunoblotting, EGF-stimulated NIH3T3/hEGFR fibroblasts; assay type: cell-based, mouse; settings: 5 μM pre-treatment
How it was run: (§3)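 NIH3T3/hEGFR fibroblasts pretreated with or without 5 μM test compound for 3 h, then stimulated with 1 μg/ml EGF for 12 min. Whole-cell lysates, equal total protein, immunoblotted for pStat1/Stat1, pStat5/Stat5 and pErk1/2/Erk1/2.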

[8] = test system: U251MG cells; assay: Immunofluorescence staining/confocal microscopy of mitosis; assay type: cell-based, human; settings: 15 h treatment
How it was run: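 U251MG cells on coverslips synchronised by double thymidine block (2 mM) and released for 9 h. Then given DMSO, 100 nM paclitaxel or 8 μM test compound for 15 h. Fixed in 4% paraformaldehyde, permeabilised with 0.1% digitonin and blocked in 0.2% BSA. Stained with anti-β-tubulin (1:350) and anti-MAP1B (1:300) for 1 h at room temperature, then fluorescent secondaries and DAPI; confocal imaging.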

[9] = test system: c-Myc, Bcl-2, Mcl-1 and Bcl-xL expression; assay: Immunoblots of Stat3-regulated gene products in U251MG cells; assay type: cell-based, human; settings: 5 μM
How it was run: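 Whole-cell lysates prepared from U251MG cells given 5 μM test compound for 0–24 h, with 0.025% DMSO as control. Immunoblotted for c-Myc, Bcl-2, Bcl-xL, Mcl-1, pStat3 and Stat3, with GAPDH as loading reference.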

[10] = test system: pStat3; assay: Immunoblotting of pStat3 in patient-derived xenograft cells; assay type: cell-based, human; settings: 5 μM, 3 h
How it was run: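 Glioma patient-derived xenograft G22 cells (DMEM, 5–10% heat-inactivated FBS) given 5 μM test compound for 0–24 h. Whole-cell lysates immunoblotted for pStat3 and Stat3, with GAPDH as loading reference.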

[11] = test system: U251MG cells; assay: Colony survival assay; assay type: cell-based, human; settings: 1 μM, treated once
How it was run: (§4)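 Cells seeded as single cells at 250 per well and treated once the next day with test compound (0–5 μM) for 72 h. Grown until large colonies were visible: 1 week for NIH3T3, 2 weeks for U251MG. Colonies stained with crystal violet for 4 h and counted.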

[12] = test system: suppressors of cytokine signaling (SOCS)3; assay: Immunoblotting, U251MG glioma cells; assay type: cell-based, human; settings: 5 μM
How it was run: as §2

[13] = test system: U251MG cells; assay: Scratch assay for migration; assay type: cell-based, human; settings: 5 μM, 19-h treatment
How it was run: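 Sub-confluent U251MG monolayers wounded with pipette tips and treated once with test compound (0–5 μM) or DMSO vehicle. Cells allowed to migrate into the denuded area over 19 h, then imaged by microscopy at 10×.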

[14] = test system: G22 cells; assay: Growth of glioma patient-derived xenograft cells in vitro; assay type: cell-based; settings: Homo sapiens, read-out: inhibitory activity against growth of G22 cells
[15] = test system: pErk1/2MAPK; assay: Immunoblotting, EGF-stimulated NIH3T3/hEGFR fibroblasts; assay type: cell-based, mouse; settings: 5 μM pre-treatment
How it was run: as §3

[16] = test system: NIH3T3 cells; assay: Colony survival assay; assay type: cell-based, mouse; settings: 2.5 μM or less
How it was run: as §4

[17] = test system: G22 cells; assay: 3D spheroid assay; assay type: cell-based, human; settings: 5 μM, treated once
[18] = test system: pJAK2; assay: Immunoblotting, U251MG glioma cells; assay type: cell-based, human; settings: 5 μM
How it was run: as §2

[19] = test system: pErk1/2MAPK; assay: Immunoblotting, U251MG glioma cells; assay type: cell-based, human; settings: 5 μM
How it was run: as §2

[20] = test system: pStat3; assay: Immunoblots of tumor tissue lysates from treated mice; assay type: in vivo, mouse; settings: four-to-five cases out of six
How it was run: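 After oral dosing, lysates of residual subcutaneous U251MG tumour tissue from treated and 1% DMSO vehicle mice. Immunoblotted for pStat3 and Stat3, with GAPDH as loading reference.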

[21] = target: Stat3:Stat3 (Mus musculus, UniProt P42227); assay: Cell-free EMSA, nuclear extracts pre-incubated with compound, hSIE probe; assay type: biochemical; settings: 5 μM, 30 min pre-incubation, NIH3T3/v-Src nuclear extracts
Stat3:Stat3, sequence (P42227 2-770 limits assumed): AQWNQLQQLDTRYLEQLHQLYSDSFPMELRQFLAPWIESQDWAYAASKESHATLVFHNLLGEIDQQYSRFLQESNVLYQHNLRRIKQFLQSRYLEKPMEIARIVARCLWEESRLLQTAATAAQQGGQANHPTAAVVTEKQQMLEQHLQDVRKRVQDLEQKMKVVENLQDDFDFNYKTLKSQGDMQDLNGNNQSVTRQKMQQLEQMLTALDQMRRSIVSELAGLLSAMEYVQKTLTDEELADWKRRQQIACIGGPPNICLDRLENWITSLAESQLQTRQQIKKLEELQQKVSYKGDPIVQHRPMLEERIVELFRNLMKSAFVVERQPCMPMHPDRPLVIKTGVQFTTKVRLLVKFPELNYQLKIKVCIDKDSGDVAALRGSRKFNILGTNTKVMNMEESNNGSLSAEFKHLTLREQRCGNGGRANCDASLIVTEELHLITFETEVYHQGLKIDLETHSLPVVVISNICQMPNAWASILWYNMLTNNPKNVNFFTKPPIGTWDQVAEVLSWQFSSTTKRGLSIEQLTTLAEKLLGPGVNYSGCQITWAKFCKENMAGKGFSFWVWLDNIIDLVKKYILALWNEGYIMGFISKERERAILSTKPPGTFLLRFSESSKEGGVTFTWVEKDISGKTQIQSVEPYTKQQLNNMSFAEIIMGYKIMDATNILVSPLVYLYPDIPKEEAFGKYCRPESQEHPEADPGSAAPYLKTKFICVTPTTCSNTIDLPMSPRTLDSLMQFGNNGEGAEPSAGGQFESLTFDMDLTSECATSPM

[22] = test system: G12 cells; assay: Growth of glioma patient-derived xenograft cells in vitro; assay type: cell-based; settings: Homo sapiens, read-out: inhibitory activity against G12 cell growth
[23] = test system: G10 cells; assay: as above; assay type: cell-based; settings: Homo sapiens, read-out: inhibitory activity against growth of G10 cells
[24] = test system: pYStat3; assay: Immunoblotting of pStat3 in treated U251MG cells; assay type: cell-based, human; settings: 5 μM, glioma cells, immunoblotting
How it was run: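 Whole-cell lysates from U251MG cells given test compound at 5 μM for 0–24 h, or at 0–5 μM for 2 h. Immunoblotted for pY705Stat3 and total Stat3, with GAPDH as loading reference.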

[25] = test system: Stat5:Stat5; assay: Cell-free EMSA, EGF-stimulated NIH3T3/hEGFR nuclear extracts, MGFe probe; assay type: biochemical, mouse; settings: 5 μM, 30 min pre-incubation
How it was run: as §1

[26] = test system: Stat3; assay: Stat3 DNA-binding activity/EMSA of nuclear extracts from treated glioma cells; assay type: cell-based, human; settings: 5 μM, glioma cells, EMSA
[27] = test system: pStat1; assay: Immunoblotting, EGF-stimulated NIH3T3/hEGFR fibroblasts; assay type: cell-based, mouse; settings: 5 μM pre-treatment
How it was run: as §3

C/C=C(\C)C(=O)O[C@H]1C[C@@H](C)[C@]2(O)CC[C@](C)(/C=C3/OC(=O)C(COC(C)=O)=C31)O2 [Compound 6]
effect on Stat1:Stat1 activity, cell-free EMSA [1]: weak effects | growth of subcutaneous U251MG xenografts [2]: inhibited growth | body weights or obvious signs of toxicity [3]: No significant changes | cell proliferation measured by BrdU incorporation [4]: significantly impaired | effect on PTP1B levels [5]: no effects | effect on pS-Akt levels [6]: no effects | effect on EGF-stimulated pStat5 levels [7]: no effect | chromatid structures and sister-chromatids segregation (mitosis) [8]: caused defects | c-Myc, Bcl-2, Mcl-1 and Bcl-xL expression [9]: down regulated | effect on Phospho-Stat3 in G22 cells [10]: strongly inhibited | U251MG colony formation [11]: completely inhibited | effect on SOCS3 levels [12]: no effects | migration into the denuded area [13]: slowed migration | inhibition at 5 µM [14]: 45 to 60% | effect on EGF-stimulated pErk1/2MAPK levels [15]: no effect | effects on NIH3T3 colony numbers [16]: moderate or none | 3D spheroid growth [17]: decreased 3D spheroid growth | effect on pJAK2 [18]: apparent moderate increase | effect on pErk1/2MAPK levels [19]: no effects | pStat3 and Stat3 levels in residual tumor tissues [20]: lower | Stat3:Stat3/DNA-binding activity (complexation), cell-free EMSA [21]: diminished | inhibition at 5 µM [22]: 25 to 35% | inhibition at 5 µM [23]: 45 to 60% | effect on pStat3 in treated tumor cells [24]: strongly inhibited | effect on Stat5:Stat5 activity, cell-free EMSA [25]: weak effects | effect on Stat3 DNA-binding activity in treated tumor cells [26]: strongly inhibited | effect on EGF-stimulated pStat1 levels [27]: no effect
